The values that follow come from the RNAGym collection of RNA variant scans (doi:10.1126/science.aae0568).

B1: tRNA (parent)
chain: GUUCCGUUGGCGUAAUGGUAACGCGUCUCCCUCCUAAGGAGAAGACUGCGGGUUCGAGUCCCGUACGGAACG

This sample holds only a part of the variants without activity.

In this data set the parent is B1. The experiment in a line: yeast fitness relative to wild type (ratio to wild type); higher = fitter; tRNA-Arg(CCU), competitive growth, 37 C, YPD. In outline:
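Variants of the tRNA-Arg(CCU) gene, chemically synthesised with a 3% per-site mutation rate at 69 sites, were placed at the native genomic locus in Saccharomyces cerevisiae. The pooled strains were competed in YPD at 37°C for 24 hours in six parallel replicates. Gene amplicons from the start population and from each end population were read by 100-nucleotide paired-end sequencing. Darwinian fitness relative to wild type came from changes in genotype frequencies; genotypes needed ≥ 100 starting reads, and estimates < 0.5 were set to 0.5.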
For U28G A42U, the yeast fitness was 0.71.
For the variant U28A C30G, the yeast fitness was 0.51.
Next, U28A C30A: 0.759; U28C A69U: 0.893.
As for U28A C34A A40G C66A, the yeast fitness is not above 0.5.
Next, C29A C30G A36C G44C G51C: not above 0.5; U28G A36C G38C C49U: not above 0.5; U28C A43C G44C C61A: 0.548.
As for U28C C29A C31G C55A G58A, the yeast fitness is not above 0.5.
Regarding U28A C34U U47C C60U, the yeast fitness is not above 0.5.
Regarding U28C A43C G44C, the yeast fitness was not above 0.5.
In the case of U28C A45G, the yeast fitness was found to be 0.948.
Consider C29A A37U C49A, for which the yeast fitness was not above 0.5.
For C29A C31U A40U, the yeast fitness was not above 0.5.
On to U28C G48A, for which the yeast fitness was 0.866.
U28A C31G U35C C60U C61U: the yeast fitness was not above 0.5.
Regarding U28A C46G G56A, the yeast fitness amounted to 0.676.
Consider C29A A57U C62U, for which the yeast fitness was not above 0.5.
On to C29A C30A, for which the yeast fitness amounted to 0.591.
Next, U28A C30U C66U: not above 0.5.
On to C29A A37G G58A, for which the yeast fitness was not above 0.5.
With U28C G63C U64A C66G, the yeast fitness is not above 0.5.
For U28G A36U C46U C61U, the yeast fitness is not above 0.5.
Regarding U28A C29G G44C A65U, the yeast fitness was 0.935.
Regarding U28C C55U, the yeast fitness was found to be 0.685.
As for U28C C55A, the yeast fitness stood at 0.564.
Next, U28A C29U A45C: 0.522; U28A C33A G51C A57C: not above 0.5.
The same measure for U28C G68A: 0.839; for C29A C30U A36U A70C: not above 0.5.
Consider U28C U35C, for which the yeast fitness was found to be 0.751.
Regarding U28A C29G A57C G67A, the yeast fitness is not above 0.5.
The same measure for C29A C31A A40C G44A U59A: 0.682; for U28A C33U C55G A70U: not above 0.5.
U28G A57U A70U: the yeast fitness is 0.721.
For the variant U28A C31G U35A U47A U54A, the yeast fitness is not above 0.5.
As for U28C A42C U54G, the yeast fitness is not above 0.5.
Regarding U28C C46U G51C A70C, the yeast fitness is not above 0.5.
The same measure for C29A C31G G39A G48C: not above 0.5; for U28A G58U A65C: not above 0.5.
For the variant U28C C66U, the yeast fitness amounted to 0.907.
As to U28C C66G, the yeast fitness was 0.72.
For U28C U47C G58A, the yeast fitness was found to be 1.07.
Regarding C29A C30U C62G U64A, the yeast fitness turned out to be 0.553.
U28G U35G A45U: the yeast fitness was not above 0.5.
As for U28C A70G, the yeast fitness came out at 0.92.
On to C29A A43G, for which the yeast fitness worked out at 0.645.
The same measure for C29A A43U: 0.585; for C29A C31G C55A G58A: 0.568; for U28C C46U: 0.911.
Regarding U28A G39A C46A A57C, the yeast fitness was not above 0.5.
In the case of U28C G52A A69U, the yeast fitness turned out to be 0.592.
For the variant U28C A37G, the yeast fitness was 0.724.
U28C A37C: the yeast fitness was 0.786.
Take U28A C33G: the yeast fitness is 0.618.
Turning to U28G G38A A40G G56A C62U, the yeast fitness was not above 0.5.
The same measure for C29A A42C: 0.662; for C29A A42G: 0.672.
On to C29A C31G C60A, for which the yeast fitness stood at 0.656.
On to C29A A42G C61G, for which the yeast fitness came to 0.533.
As for U28A C29A C46U C55G, the yeast fitness was not above 0.5.
For U28G C66U, the yeast fitness stood at 0.778.
In the case of C29A A57C, the yeast fitness is 0.555.
On to U28G C31U A69U, for which the yeast fitness was determined as 0.524.
Take U28G C33G G68C: the yeast fitness was not above 0.5.
For the variant U28A C30U A40G U54G, the yeast fitness is not above 0.5.
Take U28G C62U C66G: the yeast fitness amounted to 0.568.
Regarding U28G C31G A57C C66U, the yeast fitness is not above 0.5.
With U28G A37G G50C, the yeast fitness amounted to 0.528.
As for C29A C30A G50A A70C, the yeast fitness was not above 0.5.
For U28C G63U, the yeast fitness was determined as 0.521.
With U28C G63C, the yeast fitness worked out at 0.611.
Turning to U28C G63A, the yeast fitness amounted to 0.939.
For U28C C33U A37G G41A G52C, the yeast fitness is not above 0.5.
Regarding U28C C31A, the yeast fitness came to 0.784.
Next, U28C C31G: 0.907; C29A C30A G58C C62U: 0.565.
Next, C29A A37C A42C G50A: not above 0.5; C29A A40G C55U: not above 0.5.
Take U28A U32G A69U: the yeast fitness was not above 0.5.
Next, U28A U32C A70G: 0.604; U28G A57C A65C: not above 0.5; U28C U47C A70G: 0.743.
The same measure for U28C A40G G51C A65U: 0.545; for U28G A36G A45G: 0.718.
The same measure for U28A G52A: 0.705; for U28A C49U U54G C62U: not above 0.5; for U28C G51A U59A A65C: not above 0.5.
Take C29A A37U: the yeast fitness is not above 0.5.
As for U28C A57U, the yeast fitness came out at 0.823.
With U28G G67A, the yeast fitness amounted to 0.69.
The same measure for U28A G52A A57U C60U A65G G68A: 0.59; for U28A C61G C62G: 0.533.
With C29A A36U C61U G67A G68U, the yeast fitness was not above 0.5.
Consider U28G A37C C55U, for which the yeast fitness is not above 0.5.
In the case of U28C C29G C49U, the yeast fitness was not above 0.5.
In the case of C29A A69G, the yeast fitness was found to be 0.6.
Consider U28C C33G G38A A57G, for which the yeast fitness is not above 0.5.
The same measure for U28G G38A A57C: not above 0.5.
The same measure for U28G C29A: not above 0.5; for U28G C29G: 0.608.
The same measure for U28A G38A C55G: not above 0.5.
Regarding U28A C62U, the yeast fitness is 0.86.
Next, U28C C29U A45C: 0.545.
The same measure for U28C C33A A42C A45U: not above 0.5; for U28A U47C: 0.858; for U28A U47G: 0.535.
In the case of U28C C61G G68C, the yeast fitness is not above 0.5.
The same measure for U28A C29G C31U U54C: not above 0.5.
In the case of U28G G51A C62G, the yeast fitness is not above 0.5.
Next, U28C C55U A57C: not above 0.5; U28A C29G C33U C34G A42U U59C: not above 0.5; U28G C55U G67C: not above 0.5.
Take U28A C31G A42U C49G G67U: the yeast fitness was not above 0.5.
Take U28C A40G A70C: the yeast fitness turned out to be 0.576.
As to U28A C31A C33U A37C G50A A65U, the yeast fitness was not above 0.5.
Turning to U28C C62U U64C, the yeast fitness is 0.7.
Turning to U28G C31U C49G, the yeast fitness was not above 0.5.
As for U28A U32G A65U, the yeast fitness is not above 0.5.
Turning to U28A C60U, the yeast fitness was determined as 0.64.
As to U28C C62U, the yeast fitness is 1.02.
Take U28C C62G: the yeast fitness is 0.724.
The same measure for U28A C31U U32A C55U: not above 0.5; for U28C G51A: 0.773; for U28C C55A C61U G68A A70G: not above 0.5.
For the variant U28G C34G G44C C61G, the yeast fitness was found to be 0.558.
On to C29A A42G A57C, for which the yeast fitness came out at 0.592.
With C29A A36C C55U C61A, the yeast fitness is not above 0.5.
U28C: the yeast fitness amounted to 0.981.
Regarding U28G, the yeast fitness is 0.957.
U28G C34G A36G G44C C61G: the yeast fitness is not above 0.5.
Turning to U28G C30G A40C A42U, the yeast fitness is not above 0.5.
The same measure for U28A G41A: 0.697; for U28G U47C: 0.824.
In the case of U28C G56A, the yeast fitness is 0.933.
U28C A40G: the yeast fitness stood at 0.807.
As for U28C C30G C49G, the yeast fitness was not above 0.5.
Next, U28A G51C C55G A57C U64A G67C: not above 0.5; U28A G44A G50A A57G G68C: not above 0.5; C29A A36C G52C: 0.545.
Next, U28C G58A: 0.937; U28G C34U A45U: 0.52.
The same measure for C29A A42G G63A: not above 0.5.
On to C29A C30U U47C U64C, for which the yeast fitness was not above 0.5.
Consider U28C C31U A36G G63C, for which the yeast fitness was not above 0.5.
With U28A U35C A37C, the yeast fitness is 0.647.
Next, U28C G41A A57U C66G: not above 0.5.
Consider U28A C34G G39C A57G C66U, for which the yeast fitness is not above 0.5.
Next, U28C C31U G51A G63C: not above 0.5.
Take U28G C34A: the yeast fitness came to 0.568.
C29A A45U U59C: the yeast fitness was 0.721.
On to U28A C31U A65U, for which the yeast fitness came out at 0.546.
For U28G G50C A57U C62A, the yeast fitness was found to be 0.619.
In the case of U28C G48C U53C, the yeast fitness turned out to be 0.553.
With U28C G44C, the yeast fitness is 0.935.
C29A A42U C46A: the yeast fitness came out at 0.619.
Take U28G G51C U64A C66U: the yeast fitness was not above 0.5.
As for U28C A42U, the yeast fitness turned out to be 0.816.
Next, U28G C31U G68A: not above 0.5; U28C G51A C55U C66G: 0.553.
Next, U28A C34U G52A: not above 0.5; U28C C30U: 0.767; U28C C30G: 0.667.
U28C C30U A45C G58A G67U: the yeast fitness is not above 0.5.
As for U28C C34A C49G G51C, the yeast fitness is not above 0.5.
For the variant U28C G38A A40C A45G G48A U59A C62U, the yeast fitness is 0.542.
On to U28A C29U A37G G52C, for which the yeast fitness is not above 0.5.
